From paper PMC4349556 (Journal of pharmaceutical sciences, 2014)

Assays:
[1] = Hydration of drug in buffer in the absence of lipids; assay type: physicochemical; details: after solvent removal and hydration in buffer
[2] = DPH fluorescence anisotropy: membrane fluidity and phase transition temperature; assay type: physicochemical; details: lipid-to-drug molar ratio 8:1
[3] = 12 HIV infected patients, prospective clinical study; cited from earlier work
[4] = Plasma time course of anti-HIV drug combination lipid nanoparticles in primates; details: male, Macaca nemestrina (macaque), in vivo, sc
[5] = Drug incorporation efficiency into lipid-drug nanoparticles; assay type: physicochemical; details: for Drug incorporation (% total): anti-HIV drug combination LNPs (ATV+RTV+TFV) used in primates, preclinical scale; for Incorporation efficiency (%): DSPC:DSPE-mPEG2000 8:2, mean ± SD of 4
Outline: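 Film rehydrated in 0.9% NaCl with 20 mM sodium bicarbonate (pH 7.4) at 60°C for 2 h, then sonicated or homogenized. 50 μL aliquot dialyzed (MWCO 6,000-8,000) against 1,000 mL pH 7.4 buffer; drug quantified by HPLC/MS/MS. Efficiency = incorporated/total loaded ×100%.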

| AUC fraction (% total) 8-168 h [4] [%] | Drug incorporation (% total) [5] [%] | Incorporation efficiency (%) ([5]; lipid : drug 5 : 1 (mol/mol)) | Incorporation efficiency (%) ([5]; lipid : drug 8 : 1 (mol/mol)) | Incorporation efficiency (%) ([5]; lipid : drug 20 : 1 (mol/mol)) | Incorporation efficiency ([5]; range over lipid-to-drug molar ratios 5:1, 8:1 and 20:1) | Compound | Behaviour in the absence of lipids in the mixture [1] | Effect on DPH polarization / membrane order versus drug-free lipid control [2] | Reduction of Tc versus control LNPs [2] [°C] | Lymph node intracellular drug levels lower than those in blood [3] [%] |
| --- | --- | --- | --- | --- | --- | --- | --- | --- | --- | --- |
|  |  |  |  |  |  | CC(C)CN(C[C@@H](O)[C@H](Cc1ccccc1)NC(=O)O[C@H]1CO[C@H]2OCC[C@H]21)S(=O)(=O)c1ccc(N)cc1 [Darunavir (DRV), Darunavir] | formed precipitates | decreased the polarization of DPH | 1.6 |  |
| 95.3 | 85.5 ± 8.2 | 96.5 ± 2.6 | 96.2 ± 3.8 | 97.4 ± 1.8 | 96.2-97.4% | COC(=O)N[C@H](C(=O)N[C@@H](Cc1ccccc1)[C@@H](O)CN(Cc1ccc(-c2ccccn2)cc1)NC(=O)[C@@H](NC(=O)OC)C(C)(C)C)C(C)(C)C [Atazanavir (ATV), Atazanavir] | formed precipitates | less influence on the membrane order |  | ≤ 99 |
| 97.4 | 6.1 ± 0.8 |  |  |  |  | C[C@H](Cn1cnc2c(N)ncnc21)OCP(=O)(O)O [Tenofovir (TFV), tenofovir] |  |  |  |  |
| 80.4 |  |  |  |  |  | CC(C)c1nc(CN(C)C(=O)N[C@H](C(=O)N[C@@H](Cc2ccccc2)C[C@H](O)[C@H](Cc2ccccc2)NC(=O)OCc2cncs2)C(C)C)cs1 [Ritonavir (RTV), ritonavir] |  |  |  |  |
